Measured values gathered from unrelated publications.
Protocols differ between the studies behind these lines.
SLC22A11: Solute carrier family 22 member 11 (SLC22A11, Homo sapiens, UniProt Q9NSA0)
GIPR: Gastric inhibitory polypeptide receptor (GIPR, Homo sapiens, UniProt P48546)

Structure (SMILES)	target	effect on	mode	method	tested at	measurement	result
CC(C)CC(=O)OC[C@H]1O[C@@](C#N)(c2ccc3c(N)ncnn23)[C@H](O)[C@@H]1O	Alpha-2A adrenergic receptor (ADRA2A, Homo sapiens, UniProt P08913)	cell-free assay			20 µM	inhibition	6%
Cn1c(=O)c2[nH]cnc2n(C)c1=O	SLC22A11	transporter uptake	inhibitor		25 µM	inhibition	81.6%
CN1CCC[C@H]1c1cccnc1	Delta-type opioid receptor (OPRD1, Homo sapiens, UniProt P41143)	ligand displacement			50 µM	inhibition	-7.8%
CC[C@H](C)[C@H](NC(=O)[C@H](CO)NC(=O)[C@H](Cc1ccc(O)cc1)NC(=O)[C@H](CC(=O)O)NC(=O)[C@H](CO)NC(=O)[C@@H](NC(=O)[C@H](Cc1ccccc1)NC(=O)[C@@H](NC(=O)CNC(=O)[C@H](CCC(=O)O)NC(=O)CCNC(=O)C1(c2ccc(Cl)cc2)CCOCC1)[C@@H](C)O)[C@@H](C)CC)C(=O)N[C@@H](C)C(=O)N[C@@H](CCSC)C(=O)N[C@@H](CC(=O)O)C(=O)N[C@@H](CCCCN)C(=O)N[C@H](C(=O)N[C@@H](Cc1c[nH]cn1)C(=O)N[C@@H](CCC(N)=O)C(=O)N[C@@H](CCC(N)=O)C(=O)N[C@@H](CC(=O)O)C(=O)N[C@@H](Cc1ccccc1)C(=O)N[C@H](C(=O)N[C@@H](CC(N)=O)C(=O)N[C@@H](Cc1c[nH]c2ccccc12)C(=O)N[C@@H](CC(C)C)C(=O)N[C@@H](CC(C)C)C(=O)N[C@@H](C)C(=O)N[C@@H](CCC(N)=O)C(=O)NCC(=O)N1CCC[C@H]1C(=O)N[C@@H](CO)C(=O)N[C@@H](CO)C(=O)NCC(=O)N[C@@H](C)C(=O)N1CCC[C@H]1C(=O)N1CCC[C@H]1C(=O)N1CCC[C@H]1C(=O)N[C@@H](CO)C(=O)N[C@@H](CCCCN)C(N)=O)C(C)C)[C@@H](C)CC	GIPR	β-arrestin recruitment	agonist			Emax	14%
CCCCCCCCCc1ccc(OCCOCCOCCOCCOCCOCCOCCOCCOCCO)cc1	SLC22A11	transporter uptake	inhibitor		25 µM	inhibition	79.9%
[2H]c1c([2H])c([C@]2([2H])CCCN2C(=O)C(C)(C)Oc2ccc3cn[nH]c3c2)c([2H])c([2H])c1C([2H])([2H])[2H]	Receptor tyrosine-protein kinase erbB-2 (ERBB2, Homo sapiens, UniProt P04626)	binding		competition with immobilised ligand	1 µM	remaining binding	83%
c1cncc([C@@H]2CCCN2)c1	5-hydroxytryptamine receptor 3A (HTR3A, Homo sapiens, UniProt P46098)	ligand displacement		radioligand	50 µM	inhibition	-3.09%
CC[C@H](C)[C@H](NC(=O)[C@H](CO)NC(=O)[C@H](Cc1ccc(O)cc1)NC(=O)[C@H](CC(=O)O)NC(=O)[C@H](CO)NC(=O)[C@@H](NC(=O)[C@H](Cc1ccccc1)NC(=O)[C@@H](NC(=O)CNC(=O)[C@H](CCC(=O)O)NC(=O)[C@@H](C)NC(=O)[C@@H](N)Cc1ccc(O)cc1)[C@@H](C)O)[C@@H](C)CC)C(=O)N[C@@H](C)C(=O)N[C@@H](CCSC)C(=O)N[C@@H](CC(=O)O)C(=O)N[C@@H](CCCCN)C(=O)N[C@H](C(=O)N[C@@H](Cc1c[nH]cn1)C(=O)N[C@@H](CCC(N)=O)C(=O)N[C@@H](CCC(N)=O)C(=O)N[C@@H](CC(=O)O)C(=O)N[C@@H](Cc1ccccc1)C(=O)N[C@H](C(=O)N[C@@H](CC(N)=O)C(=O)N[C@@H](Cc1c[nH]c2ccccc12)C(=O)N[C@@H](CC(C)C)C(=O)N[C@@H](CC(C)C)C(=O)N[C@@H](C)C(=O)N[C@@H](CCC(N)=O)C(=O)NCC(=O)N1CCC[C@H]1C(=O)N[C@@H](CO)C(=O)N[C@@H](CO)C(=O)NCC(=O)N[C@@H](C)C(=O)N1CCC[C@H]1C(=O)N1CCC[C@H]1C(=O)N1CCC[C@H]1C(=O)N[C@@H](CO)C(=O)N[C@@H](CCCCN)C(N)=O)C(C)C)[C@@H](C)CC	GIPR	β-arrestin recruitment	agonist			Emax	103%
